According to ChEMBL document CHEMBL4732114, “Design and structural optimization of novel 2H-benzo[h]chromene derivatives that target AcrB and reverse bacterial multidrug resistance” (Eur J Med Chem, 2021):
In brackets after ≈: the same amount, converted by molar mass. Activity calls are given as the source filed them. The rule behind the calls is not given here.

How the values were obtained:
[1] = target: T1, Multidrug efflux pump subunit AcrB (Escherichia coli (strain K12)) (UniProt P31224); settings: Escherichia coli BW25113; dose 8.0 µg/ml
T1 sequence (whole entry): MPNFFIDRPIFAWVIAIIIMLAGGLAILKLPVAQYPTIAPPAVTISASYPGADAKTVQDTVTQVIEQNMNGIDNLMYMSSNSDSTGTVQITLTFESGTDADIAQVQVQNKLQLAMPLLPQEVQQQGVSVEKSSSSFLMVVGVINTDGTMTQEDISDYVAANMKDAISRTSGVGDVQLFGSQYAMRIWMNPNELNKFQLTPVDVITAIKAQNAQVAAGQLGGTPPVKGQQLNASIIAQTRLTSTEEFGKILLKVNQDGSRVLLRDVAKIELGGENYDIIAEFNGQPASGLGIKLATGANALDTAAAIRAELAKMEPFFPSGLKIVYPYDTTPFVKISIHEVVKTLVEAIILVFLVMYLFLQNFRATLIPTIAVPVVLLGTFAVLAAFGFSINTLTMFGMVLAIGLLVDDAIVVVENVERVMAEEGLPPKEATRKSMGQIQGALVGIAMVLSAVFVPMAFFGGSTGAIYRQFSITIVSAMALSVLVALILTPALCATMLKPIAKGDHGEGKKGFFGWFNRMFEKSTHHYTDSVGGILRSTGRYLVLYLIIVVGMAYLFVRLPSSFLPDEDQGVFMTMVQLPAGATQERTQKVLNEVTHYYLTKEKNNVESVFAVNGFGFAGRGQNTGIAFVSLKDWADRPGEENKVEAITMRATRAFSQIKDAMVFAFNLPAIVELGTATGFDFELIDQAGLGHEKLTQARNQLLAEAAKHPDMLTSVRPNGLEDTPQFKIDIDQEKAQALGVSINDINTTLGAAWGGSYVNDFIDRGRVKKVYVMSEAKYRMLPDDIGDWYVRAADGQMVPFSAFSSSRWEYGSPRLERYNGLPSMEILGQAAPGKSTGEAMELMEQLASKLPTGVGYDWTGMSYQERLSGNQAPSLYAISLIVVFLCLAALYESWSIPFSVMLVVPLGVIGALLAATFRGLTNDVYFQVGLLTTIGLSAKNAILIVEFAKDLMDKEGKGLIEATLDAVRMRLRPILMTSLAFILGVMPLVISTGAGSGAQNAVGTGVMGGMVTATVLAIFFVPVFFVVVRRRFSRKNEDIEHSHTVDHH

[2] = target: T1, Multidrug efflux pump subunit AcrB (Escherichia coli (strain K12)); test: Inhibition of AcrB in multidrug-resistant Escherichia coli BW25113 assessed as potentiation of tetraphenylphosphonium-induced antibacterial activity by measuring tetraphenylphosphonium MIC at 64 ug/ml by checkerboard titration method (reference value: 1024 ug/ml); settings: dose 64.0 µg/ml
Cell membrane = test: Induction of inner membrane permeabilization in wild type Escherichia coli BW25113 assessed as perturbation of proton motive force at 128 ug/ml measured after 10 mins in presence of CCCP and glucose by Di0C2(3) probe based fluorescence assay; settings: escherichia coli bw25113, 10 min, dose 128 µg/ml
Outline: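 Cell suspensions were left untreated or exposed to 8-128 µg/mL compound for 10 min. DiOC₂(3) was then added and fluorescence followed to a plateau. Cells were re-energized with 0.5% glucose, and the rise in fluorescence was read as membrane-potential build-up. CCCP was added last to dissipate the potential.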

[3] = target: T1, Multidrug efflux pump subunit AcrB (Escherichia coli (strain K12)); test: Inhibition of AcrB in multidrug-resistant Escherichia coli BW25113 assessed as potentiation of tetraphenylphosphonium-induced antibacterial activity by measuring tetraphenylphosphonium MIC at 16 ug/ml by checkerboard titration method (reference value: 1024 ug/ml); settings: dose 16.0 µg/ml
[4] = target: T1, Multidrug efflux pump subunit AcrB (Escherichia coli (strain K12)); test: Inhibition of AcrB in Escherichia coli BW25113 assessed as reduction in glucose-induced nile red efflux at 100 uM preincubated for 15 mins followed by nile red addition and incubated for 3 hrs in shaker in presence of CCCP by fluorimetric analysis; settings: time 3.25 hrs
Outline: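 Wild-type and AcrB-deleted cells were preloaded with Nile Red, with or without compound. Fluorescence was recorded, and efflux was triggered at 100 s with 0.2% glucose. Traces were compared with the deletion-strain level. Triplicate experiments used different cell batches.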

[5] = target: T1, Multidrug efflux pump subunit AcrB (Escherichia coli (strain K12)); settings: Escherichia coli BW25113; dose 128.0 µg/ml
[6] = target: T1, Multidrug efflux pump subunit AcrB (Escherichia coli (strain K12)); test: Inhibition of AcrB in multidrug-resistant Escherichia coli BW25113 assessed as potentiation of levofloxacin-induced antibacterial activity by measuring levofloxacin MIC at 128 ug/ml by checkerboard titration method (reference value: 0.06 ug/ml); settings: dose 128.0 µg/ml
[7] = target: T1, Multidrug efflux pump subunit AcrB (Escherichia coli (strain K12)); test: Inhibition of AcrB in multidrug-resistant Escherichia coli BW25113 assessed as potentiation of tetraphenylphosphonium-induced antibacterial activity by measuring tetraphenylphosphonium MIC at 8 ug/ml by checkerboard titration method (reference value: 1024 ug/ml); settings: dose 8.0 µg/ml
[8] = target: T1, Multidrug efflux pump subunit AcrB (Escherichia coli (strain K12)); test: Inhibition of AcrB in multidrug-resistant Escherichia coli BW25113 assessed as potentiation of chloramphenicol-induced antibacterial activity by measuring chloramphenicol MIC at 16 ug/ml by checkerboard titration method (reference value: 8 ug/ml); settings: dose 16.0 µg/ml
[9] = target: T1, Multidrug efflux pump subunit AcrB (Escherichia coli (strain K12)); test: Inhibition of AcrB in multidrug-resistant Escherichia coli BW25113 assessed as potentiation of levofloxacin-induced antibacterial activity by measuring levofloxacin MIC at 32 ug/ml by checkerboard titration method (reference value: 0.06 ug/ml); settings: dose 32.0 µg/ml
[10] = target: T1, Multidrug efflux pump subunit AcrB (Escherichia coli (strain K12)); test: Inhibition of AcrB in multidrug-resistant Escherichia coli BW25113 assessed as potentiation of erythromycin-induced antibacterial activity by measuring erythromycin MIC at 32 ug/ml by checkerboard titration method (reference value: 64 ug/ml); settings: dose 32.0 µg/ml
[11] = target: T1, Multidrug efflux pump subunit AcrB (Escherichia coli (strain K12)); test: Inhibition of AcrB in multidrug-resistant Escherichia coli BW25113 assessed as potentiation of erythromycin-induced antibacterial activity by measuring erythromycin MIC at 128 ug/ml by checkerboard titration method (reference value: 64 ug/ml); settings: dose 128.0 µg/ml
[12] = target: T1, Multidrug efflux pump subunit AcrB (Escherichia coli (strain K12)); test: Inhibition of AcrB in multidrug-resistant Escherichia coli BW25113 assessed as potentiation of erythromycin-induced antibacterial activity by measuring erythromycin MIC at 16 ug/ml by checkerboard titration method (reference value: 64 ug/ml); settings: dose 16.0 µg/ml
[13] = target: T1, Multidrug efflux pump subunit AcrB (Escherichia coli (strain K12)); test: Inhibition of AcrB in multidrug-resistant Escherichia coli BW25113 assessed as potentiation of levofloxacin-induced antibacterial activity by measuring levofloxacin MIC at 8 ug/ml by checkerboard titration method (reference value: 0.06 ug/ml); settings: dose 8.0 µg/ml
[14] = target: T1, Multidrug efflux pump subunit AcrB (Escherichia coli (strain K12)); settings: Escherichia coli BW25113; dose 64.0 µg/ml
[15] = target: T1, Multidrug efflux pump subunit AcrB (Escherichia coli (strain K12)); test: Inhibition of AcrB in multidrug-resistant Escherichia coli BW25113 assessed as potentiation of chloramphenicol-induced antibacterial activity by measuring chloramphenicol MIC at 32 ug/ml by checkerboard titration method (reference value: 8 ug/ml); settings: dose 32.0 µg/ml

| Structure (SMILES) | MIC [1] [µg/mL] | MIC [2] [µg/mL] | Activity (Cell membrane) | MIC [3] [µg/mL] | inhibition [4] | MIC [5] [µg/mL] | MIC [6] [µg/mL] | MIC [7] [µg/mL] | MIC [8] [µg/mL] | MIC [9] [µg/mL] | MIC [10] [µg/mL] | MIC [11] [µg/mL] | MIC [12] [µg/mL] | MIC [13] [µg/mL] | MIC [14] [µg/mL] | MIC [15] [µg/mL] |
| --- | --- | --- | --- | --- | --- | --- | --- | --- | --- | --- | --- | --- | --- | --- | --- | --- |
| CC1(C)CCc2c(Cn3cnnn3)cc3c(OCc4ccc([N+](=O)[O-])cc4)cccc3c2O1 | 16 (≈ 35.9 µM) | 1020 | Not Active | 1020 | Active | 16 (≈ 35.9 µM) | 0.06 | 1020 | 8 | 0.06 | 64 | 64 | 64 | 0.06 | 16 (≈ 35.9 µM) | 8 |
| COc1cccc(COc2cccc3c4c(c(C(=O)O)cc23)CCC(C)(C)O4)c1 | 16 (≈ 40.8 µM) | 512 | Not Active | 1020 | Active | 16 (≈ 40.8 µM) | 0.06 | 1020 | 8 | 0.06 | 32 | 16 | 64 | 0.06 | 16 (≈ 40.8 µM) | 8 |
| CC1(C)CCc2c(-c3nnco3)cc3c(OCc4ccc([N+](=O)[O-])cc4)cccc3c2O1 | 16 (≈ 37.1 µM) | 1020 | Not Active | 1020 | Active | 16 (≈ 37.1 µM) | 0.06 | 1020 | 8 | 0.06 | 64 | 32 | 64 | 0.06 | 16 (≈ 37.1 µM) | 8 |
| CC1(C)CCc2c(Cn3cnnn3)cc3c(OCc4ccc(OC(F)(F)F)cc4)cccc3c2O1 | 16 (≈ 33 µM) | 1020 | Not Active | 1020 | Active | 16 (≈ 33 µM) | 0.06 | 1020 | 8 | 0.06 | 64 | 32 | 64 | 0.06 | 16 (≈ 33 µM) | 8 |
| C=CC(=O)Nc1ccc(COc2cccc3c4c(c(C(=O)N5CCOCC5)cc23)CCC(C)(C)O4)cc1 | 16 (≈ 32 µM) | 128 | Not Active | 512 | Active | 16 (≈ 32 µM) | 0.01 | 512 | 4 | 0.06 | 16 | 8 | 16 | 0.06 | 16 (≈ 32 µM) | 4 |
| CC1CN(C(=O)c2cc3c(OCc4ccc(Br)cc4)cccc3c3c2CCC(C)(C)O3)CC(C)O1 (stereo not drawn) | 16 (≈ 29.7 µM) | 1020 | Not Active | 1020 | Active | 16 (≈ 29.7 µM) | 0.06 | 1020 | 8 | 0.06 | 64 | 32 | 64 | 0.06 | 16 (≈ 29.7 µM) | 8 |
| Cc1ccc(COc2cccc3c4c(c(-c5nnco5)cc23)CCC(C)(C)O4)cc1 | 16 (≈ 40 µM) | 512 | Not Active | 512 | Active | 16 (≈ 40 µM) | 0.01 | 512 | 8 | 0.03 | 32 | 8 | 32 | 0.03 | 16 (≈ 40 µM) | 8 |
| CNC(=O)c1ccc(COc2cccc3c4c(c(Cn5cnnn5)cc23)CCC(C)(C)O4)cc1 | 16 (≈ 35 µM) | 1020 | Not Active | 1020 | – | 16 (≈ 35 µM) | 0.06 | 1020 | 8 | 0.06 | 64 | 32 | 64 | 0.06 | 16 (≈ 35 µM) | 8 |
| CC1(C)CCc2c(Cn3cnnn3)cc3c(OCc4ccccc4)cccc3c2O1 | 16 (≈ 40 µM) | 1020 | Not Active | 1020 | Active | 16 (≈ 40 µM) | 0.03 | 1020 | 8 | 0.06 | 64 | 64 | 64 | 0.06 | 16 (≈ 40 µM) | 8 |
